# Measurements pooled from the literature.
# Lines come from different studies, so protocols differ.
Compound,tested on,assay,setting,quantity,result
O=C(C=Cc1ccccc1)Nc1cccc(-c2ccnc(N3CCC(O)CC3)c2)c1,A549,"cell growth or viability, MTT",5 µM,inhibition,54.8%
O=C(NC(=S)Nc1ccccc1O)c1ccco1,Leishmania donovani,"parasite growth, resazurin",promastigote,IC50,2460 nM
O=C1O[C@H]([C@@H](O)CO)C(O)=C1O,,ABTS scavenging,,IC50,350000 nM
CCCCCCCCCCCCCCCCOP(=O)([O-])OCC[N+](C)(C)C,Leishmania donovani,"parasite growth, resazurin",promastigote,IC50,1970 nM
C=CC(=O)NC1CCN(c2ncc3ncnc(Nc4ccc(Oc5ccc6c(c5)ncn6C)c(C)c4)c3n2)CC1,NCI-H2170,cell growth or viability,,EC50,38 nM
CCCOc1ccc2c(C)c(CC)c(=O)oc2c1C,PC-3,"cell growth or viability, MTT",250 µg/mL,viability,26.3%
O=C(NC(=S)Nc1ccccn1)c1ccco1,Leishmania donovani,"parasite growth, resazurin",promastigote,IC50,2300 nM
O=C1O[C@H]([C@@H](O)CO)C(O)=C1O,,"ABTS scavenging, absorbance",30 min,IC50,11300 nM
Cc1c(Cc2ccccc2)c(=O)oc2c(C)c(OCC(=O)NN=Cc3ccc(Cl)cc3)ccc12,PC-3,"cell growth or viability, MTT",250 µg/mL,viability,29%
O=C(NC(=S)Nc1ccccn1)c1cccs1,Leishmania donovani,"parasite growth, resazurin",promastigote,IC50,1260 nM
COc1cccc2c1C(=O)c1c(O)c3c(c(O)c1C2=O)C[C@@](O)(C(=O)CO)C[C@@H]3O[C@H]1C[C@H](N)[C@H](O)[C@H](C)O1,A549,"cell growth or viability, MTT","25 µg/mL, 48 h, serum-free",viability,38.2%
Cc1c(Cc2ccccc2)c(=O)oc2c(C)c(OCC(=O)NN=Cc3ccco3)ccc12,PC-3,"cell growth or viability, MTT",250 µg/mL,viability,11.1%
Cc1cccc(/C=C/C(=O)Nc2cccc(-c3ccnc(N4CCC(CO)CC4)c3)c2)c1,A549,"cell growth or viability, MTT",5 µM,inhibition,52.9%
O=C(NC(=S)Nc1cccc(O)c1)c1ccco1,Leishmania donovani,"parasite growth, resazurin",promastigote,IC50,480 nM
C=CCNC(=S)NNC(=O)COc1ccc2c(C)c(CC)c(=O)oc2c1C,PC-3,"cell growth or viability, MTT",31.25 µg/mL,viability,99.9%
Cc1c(C)c2c(c(C)c1O)CCC(C)(C(=O)O)O2 (stereo not shown),,ABTS scavenging,,IC50,160000 nM
